Laboratory results: ChEMBL document CHEMBL4118021, “Studies of TAK1-centered polypharmacology with novel covalent TAK1 inhibitors” (Bioorg Med Chem, 2017)
One block for each compound: values may come before it. Calls of active or inactive are those of the source. No cut-off for these calls is given here.

How the values were obtained:
[1] = target: T1, Mitogen-activated protein kinase kinase kinase 7 (Homo sapiens) (UniProt O43318); assay: Inhibition of TAK1 in RA patient-derived synovial fibroblasts assessed as inhibition of TNFalpha-induced cytokine secretion at 3 uM preincubated for 3 hrs followed by TNFalpha stimulation measured after 18 hrs by sandwich immunoassay
T1 sequence (whole entry): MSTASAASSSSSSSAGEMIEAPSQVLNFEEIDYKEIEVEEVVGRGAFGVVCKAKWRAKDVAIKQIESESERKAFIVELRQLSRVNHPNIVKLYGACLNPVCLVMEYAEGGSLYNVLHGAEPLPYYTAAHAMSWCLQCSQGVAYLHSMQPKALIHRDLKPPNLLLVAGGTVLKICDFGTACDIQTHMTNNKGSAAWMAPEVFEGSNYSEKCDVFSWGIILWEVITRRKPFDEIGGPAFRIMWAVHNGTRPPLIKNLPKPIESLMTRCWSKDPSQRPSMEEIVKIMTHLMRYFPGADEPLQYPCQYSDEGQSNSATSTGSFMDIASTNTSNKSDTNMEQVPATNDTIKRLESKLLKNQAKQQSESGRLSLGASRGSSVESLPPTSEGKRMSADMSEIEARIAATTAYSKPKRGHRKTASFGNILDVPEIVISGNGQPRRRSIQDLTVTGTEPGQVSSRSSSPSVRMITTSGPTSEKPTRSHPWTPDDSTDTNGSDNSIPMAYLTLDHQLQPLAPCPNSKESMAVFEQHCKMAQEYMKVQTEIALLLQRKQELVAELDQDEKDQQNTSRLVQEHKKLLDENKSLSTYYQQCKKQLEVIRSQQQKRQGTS
How it was run: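 Primary RA synovial fibroblasts (donor RA2159) seeded 1000 cells/well and grown ~24 h at 37 °C, 5% CO2. Starved overnight in basal medium, then ~4 h in basal medium with 0.1% BSA. Two adjacent wells pooled per replicate, in biological duplicate. Supernatants diluted 1:3 and run on Luminex 27-plex/21-plex sandwich immunoassays for 48 analytes, with spiked-ligand and mock-supernatant background controls.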

[2] = target: Macrophage-stimulating protein receptor (Homo sapiens) (UniProt Q04912); assay: Inhibition of RON in human SKCO1 cells at 1 uM after 4 hrs using biotin labeled IQCAIKSLSR probe by mass-spectrometric analysis relative to control; assay type: cell-based
[3] = target: Serine/threonine-protein kinase Nek1 (Homo sapiens) (UniProt Q96PY6); assay: Inhibition of NEK1 in human SKCO1 cells at 1 uM after 4 hrs using biotin labeled DIKSQNIFLTK probe by mass-spectrometric analysis relative to control; assay type: cell-based
Chain of Serine/threonine-protein kinase Nek1 (Homo sapiens) (Q96PY6 whole entry, the tested form may be a part): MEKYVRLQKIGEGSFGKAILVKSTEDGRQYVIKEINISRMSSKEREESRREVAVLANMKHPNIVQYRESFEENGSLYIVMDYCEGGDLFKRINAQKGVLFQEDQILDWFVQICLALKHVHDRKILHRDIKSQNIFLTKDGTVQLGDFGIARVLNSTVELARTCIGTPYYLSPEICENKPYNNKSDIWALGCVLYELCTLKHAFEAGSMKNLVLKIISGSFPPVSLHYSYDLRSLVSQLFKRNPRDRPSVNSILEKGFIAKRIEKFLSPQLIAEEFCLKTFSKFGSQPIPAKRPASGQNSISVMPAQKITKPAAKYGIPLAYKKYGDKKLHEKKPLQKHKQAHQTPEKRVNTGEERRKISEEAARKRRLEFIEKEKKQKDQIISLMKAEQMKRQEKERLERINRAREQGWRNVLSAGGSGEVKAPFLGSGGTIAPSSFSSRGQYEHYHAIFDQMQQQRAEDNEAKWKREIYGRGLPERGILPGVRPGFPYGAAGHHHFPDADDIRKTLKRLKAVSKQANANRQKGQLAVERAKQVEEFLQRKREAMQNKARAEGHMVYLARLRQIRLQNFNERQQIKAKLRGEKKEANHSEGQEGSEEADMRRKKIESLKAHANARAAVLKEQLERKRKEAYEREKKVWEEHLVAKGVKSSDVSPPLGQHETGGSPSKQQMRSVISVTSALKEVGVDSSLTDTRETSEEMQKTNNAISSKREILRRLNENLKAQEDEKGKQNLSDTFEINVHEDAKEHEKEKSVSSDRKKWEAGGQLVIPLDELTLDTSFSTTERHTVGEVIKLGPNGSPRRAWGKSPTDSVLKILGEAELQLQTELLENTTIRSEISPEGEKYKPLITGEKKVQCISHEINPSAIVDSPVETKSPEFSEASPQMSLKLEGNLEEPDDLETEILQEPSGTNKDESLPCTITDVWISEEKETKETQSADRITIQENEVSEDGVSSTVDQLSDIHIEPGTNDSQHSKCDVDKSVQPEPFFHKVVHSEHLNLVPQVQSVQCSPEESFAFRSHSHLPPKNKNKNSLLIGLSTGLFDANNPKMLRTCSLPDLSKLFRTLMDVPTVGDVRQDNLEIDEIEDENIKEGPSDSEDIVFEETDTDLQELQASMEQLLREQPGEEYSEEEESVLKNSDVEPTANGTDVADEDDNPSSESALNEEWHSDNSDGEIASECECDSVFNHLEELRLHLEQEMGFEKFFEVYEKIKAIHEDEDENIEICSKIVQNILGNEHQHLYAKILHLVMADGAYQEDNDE

[4] = target: Platelet-derived growth factor receptor beta (Homo sapiens) (UniProt P09619); assay: Inhibition of human PDGFRB (582 to 1009 residues) expressed in bacterial expression system assessed as enzyme activity at 1 uM by KINOMEScan assay relative to control; design: scale not given: the % may be the effect or the level left
Chain of Platelet-derived growth factor receptor beta (Homo sapiens) (P09619 whole entry, the tested form may be a part): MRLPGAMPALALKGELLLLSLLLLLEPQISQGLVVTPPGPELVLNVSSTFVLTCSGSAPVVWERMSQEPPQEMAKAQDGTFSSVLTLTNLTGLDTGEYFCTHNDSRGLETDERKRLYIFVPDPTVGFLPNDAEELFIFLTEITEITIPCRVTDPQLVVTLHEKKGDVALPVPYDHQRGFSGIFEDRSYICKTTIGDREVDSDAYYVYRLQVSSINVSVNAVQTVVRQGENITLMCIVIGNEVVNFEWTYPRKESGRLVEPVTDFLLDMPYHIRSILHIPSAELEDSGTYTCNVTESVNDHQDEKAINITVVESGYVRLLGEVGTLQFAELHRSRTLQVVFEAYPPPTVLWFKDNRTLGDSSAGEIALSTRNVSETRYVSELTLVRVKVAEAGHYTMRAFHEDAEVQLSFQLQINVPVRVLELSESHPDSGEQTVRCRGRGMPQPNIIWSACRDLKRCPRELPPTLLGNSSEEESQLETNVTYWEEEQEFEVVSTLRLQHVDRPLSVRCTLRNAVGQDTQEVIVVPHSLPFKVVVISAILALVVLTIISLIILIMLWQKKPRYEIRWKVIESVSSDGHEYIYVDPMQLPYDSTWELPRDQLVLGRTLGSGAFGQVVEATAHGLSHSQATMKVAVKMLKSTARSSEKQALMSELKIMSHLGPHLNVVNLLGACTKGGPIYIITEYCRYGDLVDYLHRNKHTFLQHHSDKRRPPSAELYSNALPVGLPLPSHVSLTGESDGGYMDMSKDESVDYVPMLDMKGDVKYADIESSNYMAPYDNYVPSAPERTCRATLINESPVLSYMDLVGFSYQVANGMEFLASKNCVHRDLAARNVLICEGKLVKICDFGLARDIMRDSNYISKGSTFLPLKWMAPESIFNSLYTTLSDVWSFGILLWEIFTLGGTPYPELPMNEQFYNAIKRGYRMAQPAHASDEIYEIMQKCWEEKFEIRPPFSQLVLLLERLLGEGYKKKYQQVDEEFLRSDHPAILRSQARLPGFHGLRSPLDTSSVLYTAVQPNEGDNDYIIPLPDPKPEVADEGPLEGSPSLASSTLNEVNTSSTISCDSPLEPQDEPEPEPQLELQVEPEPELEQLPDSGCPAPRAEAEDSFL
How it was run: (§1)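 In vitro ATP-site competition binding assay across a panel of 456 kinases, with compound tested at 1 and 10 μM.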

[5] = target: Vascular endothelial growth factor receptor 1 (Homo sapiens) (UniProt P17948); assay: Inhibition of human FLT1 (781 to 1239 residues) expressed in bacterial expression system assessed as enzyme activity at 10 uM by KINOMEScan assay relative to control; design: scale not given: the % may be the effect or the level left; how it was run: as §1
[6] = target: Cytosolic iron-sulfur assembly component 2B (Homo sapiens) (UniProt Q9Y3D0); assay: Binding affinity to FAM96B in human NCI-H23 cells at 1 uM by mass spectrometry based pull down assay; assay type: cell-based
Chain of Cytosolic iron-sulfur assembly component 2B (Homo sapiens) (Q9Y3D0 whole entry): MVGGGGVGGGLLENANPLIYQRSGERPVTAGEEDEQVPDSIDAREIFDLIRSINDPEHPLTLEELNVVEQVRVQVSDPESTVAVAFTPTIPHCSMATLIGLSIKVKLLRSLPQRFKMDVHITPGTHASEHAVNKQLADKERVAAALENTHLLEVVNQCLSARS

[7] = target: T-complex protein 1 subunit epsilon (Homo sapiens) (UniProt P48643); assay: Binding affinity to CCT5 in human NCI-H358 cells at 1 uM by mass spectrometry based pull down assay; assay type: cell-based
Chain of T-complex protein 1 subunit epsilon (Homo sapiens) (P48643 whole entry, one chain of several): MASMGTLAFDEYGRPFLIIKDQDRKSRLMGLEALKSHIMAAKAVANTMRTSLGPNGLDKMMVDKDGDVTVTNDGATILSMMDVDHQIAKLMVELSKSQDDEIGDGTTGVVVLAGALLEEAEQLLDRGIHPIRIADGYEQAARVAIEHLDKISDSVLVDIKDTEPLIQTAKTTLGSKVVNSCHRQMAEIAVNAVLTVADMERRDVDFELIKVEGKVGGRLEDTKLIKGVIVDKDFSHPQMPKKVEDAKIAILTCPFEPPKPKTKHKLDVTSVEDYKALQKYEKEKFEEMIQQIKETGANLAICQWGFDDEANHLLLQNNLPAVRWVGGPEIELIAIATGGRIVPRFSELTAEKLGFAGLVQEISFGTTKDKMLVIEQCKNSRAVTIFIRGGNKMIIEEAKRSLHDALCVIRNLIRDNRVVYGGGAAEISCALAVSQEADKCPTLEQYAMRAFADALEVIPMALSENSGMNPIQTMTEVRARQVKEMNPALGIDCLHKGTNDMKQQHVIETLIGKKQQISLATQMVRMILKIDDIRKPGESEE

[8] = target: Tropomyosin alpha-4 chain (Homo sapiens) (UniProt P67936); assay: Binding affinity to TPM4 in human NCI-H23 cells at 1 uM by mass spectrometry based pull down assay; assay type: cell-based
Chain of Tropomyosin alpha-4 chain (Homo sapiens) (P67936 whole entry): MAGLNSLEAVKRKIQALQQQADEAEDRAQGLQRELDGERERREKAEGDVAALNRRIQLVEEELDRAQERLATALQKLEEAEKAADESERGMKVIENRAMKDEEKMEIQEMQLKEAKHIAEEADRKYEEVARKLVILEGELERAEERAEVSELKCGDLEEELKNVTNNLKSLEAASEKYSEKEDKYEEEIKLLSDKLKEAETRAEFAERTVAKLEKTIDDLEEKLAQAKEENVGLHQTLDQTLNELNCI

[9] = target: Y-box-binding protein 1 (Homo sapiens) (UniProt P67809); assay: Binding affinity to YBX1 in human NCI-H358 cells at 1 uM by mass spectrometry based pull down assay; assay type: cell-based
Chain of Y-box-binding protein 1 (Homo sapiens) (P67809 whole entry): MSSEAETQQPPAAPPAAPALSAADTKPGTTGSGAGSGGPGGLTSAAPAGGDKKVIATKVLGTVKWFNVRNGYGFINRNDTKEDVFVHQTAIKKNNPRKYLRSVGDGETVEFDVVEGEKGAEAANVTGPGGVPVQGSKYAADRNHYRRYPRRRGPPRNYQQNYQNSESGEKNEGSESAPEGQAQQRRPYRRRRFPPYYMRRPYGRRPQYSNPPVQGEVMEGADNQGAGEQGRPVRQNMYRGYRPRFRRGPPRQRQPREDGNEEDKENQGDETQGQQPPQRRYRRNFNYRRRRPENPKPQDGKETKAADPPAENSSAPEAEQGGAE

[10] = target: 14-3-3 protein theta (Homo sapiens) (UniProt P27348); assay: Binding affinity to YWHAQ in human NCI-H23 cells at 1 uM by mass spectrometry based pull down assay; assay type: cell-based
Chain of 14-3-3 protein theta (Homo sapiens) (P27348 whole entry): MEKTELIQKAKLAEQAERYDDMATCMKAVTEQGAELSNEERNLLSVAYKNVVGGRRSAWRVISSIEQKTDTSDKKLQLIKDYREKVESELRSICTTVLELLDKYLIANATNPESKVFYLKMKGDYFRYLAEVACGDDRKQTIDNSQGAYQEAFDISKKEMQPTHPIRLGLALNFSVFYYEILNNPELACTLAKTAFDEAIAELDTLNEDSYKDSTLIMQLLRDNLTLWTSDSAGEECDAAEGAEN

[11] = target: Cyclin-dependent kinase 5 (Homo sapiens) (UniProt Q00535); assay: Binding affinity to CDK5 in human NCI-H358 cells at 1 uM by mass spectrometry based pull down assay; assay type: cell-based
Chain of Cyclin-dependent kinase 5 (Homo sapiens) (Q00535 whole entry, looked up): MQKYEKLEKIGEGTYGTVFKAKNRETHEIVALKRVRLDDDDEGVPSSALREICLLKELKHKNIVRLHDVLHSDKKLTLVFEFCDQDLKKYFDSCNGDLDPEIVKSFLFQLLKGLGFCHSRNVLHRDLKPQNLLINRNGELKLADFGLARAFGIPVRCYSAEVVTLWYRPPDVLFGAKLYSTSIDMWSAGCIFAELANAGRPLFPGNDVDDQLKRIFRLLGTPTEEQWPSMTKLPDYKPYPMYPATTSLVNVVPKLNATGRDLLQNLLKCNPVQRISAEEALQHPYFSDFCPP

[12] = target: Vesicle-trafficking protein SEC22b (Homo sapiens) (UniProt O75396); assay: Binding affinity to SEC22B in human NCI-H358 cells at 1 uM by mass spectrometry based pull down assay; assay type: cell-based
Chain of Vesicle-trafficking protein SEC22b (Homo sapiens) (O75396 whole entry): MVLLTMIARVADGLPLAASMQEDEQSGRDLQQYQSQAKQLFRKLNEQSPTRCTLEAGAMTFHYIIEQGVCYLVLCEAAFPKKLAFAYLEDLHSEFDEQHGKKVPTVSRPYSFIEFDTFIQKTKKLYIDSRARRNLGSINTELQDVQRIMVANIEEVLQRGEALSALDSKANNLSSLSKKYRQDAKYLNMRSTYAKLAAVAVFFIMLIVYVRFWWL

[13] = target: 80S Ribosome (Homo sapiens) (UniProt P08865+P42677+P62753+P15880+P23396+P61247+P62701+P22090+P46782+P62081+P62241+P46781+P46783+P62280+P25398+P62277+P62263+P62841+P62244+P62249+P08708+P62269+P39019+P60866+P63220+P62266+P62847+P62851+P62854+P62979+P62857+P62273+P62861+P39023+P36578+P46777+Q02878+P18124+P62424+P62917+P32969+P27635+P62906+P62913+P30050+P26373+P40429+P50914+P61313+P18621+Q07020+Q02543+P84098+P46778+P35268+P62829+P62750+P83731+P61254+P61353+P46776+P46779+P47914+P62888+P62899+P62910+P49207+P42766+P18077+Q9Y3U8+P83881+P61927+P61513+P63173+P62891+P62945+P05388+P05386); assay: Binding affinity to RPS26 in human NCI-H358 cells at 1 uM by mass spectrometry based pull down assay; assay type: cell-based
[14] = target: T2, Dual specificity mitogen-activated protein kinase kinase 4 (Homo sapiens) (UniProt P45985); assay: Binding affinity to MAP2K4 in human NCI-H358 cells at 1 uM by mass spectrometry based pull down assay; assay type: cell-based
T2 sequence (whole entry): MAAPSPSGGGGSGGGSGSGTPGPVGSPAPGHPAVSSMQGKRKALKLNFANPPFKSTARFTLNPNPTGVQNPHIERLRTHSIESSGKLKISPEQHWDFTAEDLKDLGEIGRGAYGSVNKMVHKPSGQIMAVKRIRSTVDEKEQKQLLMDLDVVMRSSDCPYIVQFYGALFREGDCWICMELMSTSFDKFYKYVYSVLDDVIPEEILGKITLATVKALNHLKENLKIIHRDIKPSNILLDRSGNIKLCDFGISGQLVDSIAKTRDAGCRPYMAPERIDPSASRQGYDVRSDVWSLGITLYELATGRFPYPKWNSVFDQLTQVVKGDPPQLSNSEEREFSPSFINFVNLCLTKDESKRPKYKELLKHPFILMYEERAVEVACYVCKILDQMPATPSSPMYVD

Compound: C=CC(=O)Nc1ccccc1Oc1nc(Nc2cnn(CCOC)c2)ncc1Cl
- inhibition [1]: Active
- inhibition [2]: -4.2%
- inhibition [3]: -7.4%

Compound: COc1cc(O)c2c(c1)/C=C/C[C@H](O)[C@H](O)C(=O)/C=C\C[C@H](C)OC2=O
- Activity [4]: 1.5%
- Activity [5]: 0.5%

- Activity [6]: Active
- Activity [7]: Active
- Activity [8]: Active
- Activity [9]: Active
- Activity [10]: Active
- Activity [11]: Active
- Activity [12]: Active
- Activity [13]: Active
- Activity [14]: Active
Compound: C=CC(=O)Nc1ccccc1Nc1nc(Nc2ccc(N3CCN(CCOCCOCCOCCNC(=O)CCCC[C@@H]4SC[C@@H]5NC(=O)N[C@@H]54)CC3)cc2)ncc1Cl
